# High-throughput results from PubChem BioAssay.
# HCT116 bCat-KO: beta-catenin-lacking colon tumor cell growth suppression; HCT116 beta-catenin knockout viability, CellTiter-Glo, 60 h; stronger effect = lower value; 1.5% of 140,000 active; viability, % at 10 µM; AID 818;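 active means viability at or under a set limit, the compound median less 4 SD, cut at about 6% in these data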;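 further: 0% = Hyamine 1622 control at 20 µM and 100% = untreated cell control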
# TNAP inh hiacc: TNAP (human) inhibition, high acceptor | inhibition, % at 20 µM | purified TNAP, CDP-star luminescence, 1 M DEA | 0.03% of 200,000 active | P05186;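 active means over 50% inhibition of tissue-nonspecific alkaline phosphatase at 20 µM in the single-dose screen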;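 further: plate controls were DMSO wells for no effect and EDTA-quenched wells as full inhibition for full effect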
# Target sequence (P05186 whole entry, looked up): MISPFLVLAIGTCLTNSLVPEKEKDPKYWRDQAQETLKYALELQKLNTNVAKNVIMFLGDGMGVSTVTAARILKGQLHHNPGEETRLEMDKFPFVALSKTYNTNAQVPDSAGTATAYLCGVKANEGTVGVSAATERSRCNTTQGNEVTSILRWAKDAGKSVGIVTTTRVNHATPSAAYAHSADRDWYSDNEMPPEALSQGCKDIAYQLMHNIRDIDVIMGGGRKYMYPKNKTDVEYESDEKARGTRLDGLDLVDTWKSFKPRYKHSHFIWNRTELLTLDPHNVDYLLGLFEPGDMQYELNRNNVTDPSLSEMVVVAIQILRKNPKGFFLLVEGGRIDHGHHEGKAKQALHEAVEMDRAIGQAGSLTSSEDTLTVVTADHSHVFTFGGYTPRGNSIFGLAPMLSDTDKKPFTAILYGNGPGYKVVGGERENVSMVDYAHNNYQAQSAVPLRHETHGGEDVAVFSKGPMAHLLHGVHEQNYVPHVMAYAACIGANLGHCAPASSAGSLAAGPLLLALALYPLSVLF
# PTEN del growth: PTEN-deleted cell growth suppression | viability, % at 10 µM | 1.2% of 140,000 active | HCT116 PTEN-null viability, CellTiter-Glo, 60 h; stronger effect = lower value | AID 827;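 active means viability at or below a set limit, 4 SD under the median of all tested compounds, cut at about 3.7% in these data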;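 further: PTEN knockout HCT116 line with beta catenin targeted HCT116 as companion control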
# TNAP inh no acc: TNAP (human) inhibition, acceptor-free conditions; AID 1012; P05186; purified TNAP, CDP-star luminescence, 30 min; inhibition, % at 20 µM; 0.26% of 200,000 active;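 active means tissue-nonspecific alkaline phosphatase inhibition above about 50% at 20 µM in the single-dose screen, limit read from the data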;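 further: 0% = DMSO negative control and 100% = EDTA positive control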
# TNAP act hiacc: increases human TNAP activity under high phosphate acceptor concentration | purified TNAP, CDP-star luminescence, 1 M DEA, 30 min; stronger effect = higher value; 0 = EDTA background, 1 = DMSO-only activity | activation factor at 20 µM | 200,000 tested, under 10 active | AID 1136;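 active means activation factor at least 2 at 20 µM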
#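 system = human TNAP | amount = enzyme diluted 1/800 final | reagent = 100 µM CDP-star substrate | signal = luminescent substrate turnover signal | dosing = one dose, 20 µM | benchmarks = EDTA negative control, DMSO positive control | measure = activation factor | timing = 30 min reaction, room temperature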
# Lmaj promast: inhibitors of Leishmania major promastigote growth; Leishmania major promastigotes, resazurin fluorescence viability; inhibition, % at 10 µM; 9% of 200,000 active; AID 1063; in the data active means inhibition above about 50%;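 further: promastigotes grown with compound for 44 hours at 28 °C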
# * marks the source's active call; other numbers are inactive results; x = no result shown. Compounds with a hit are over-represented: about 9.6% of the library has one in this group of screens.
SMILES,HCT116 bCat-KO,TNAP inh hiacc,PTEN del growth,TNAP inh no acc,TNAP act hiacc,Lmaj promast
O=C(O)Cc1cc(C(=O)Nc2ccc(Br)cc2)sc1-c1ccccc1,97,0,101,-5,1,-7
O=c1cc(NS(=O)(=O)c2ccccc2)nc(SCc2ccccc2Cl)[nH]1,100,-2,98,-4,1,0
COC(=O)CCSc1cc(NCCOC(C)=O)c([N+](=O)[O-])c2nonc12,96,2,96,4,1,84*
CC1CN(C)C(C)C/C1=N\Oc1ccc([N+](=O)[O-])cc1 (centres undefined),x,-2,x,-4,1,16
Cc1ccc(NC(=O)N/C=C/c2ccc(Cl)cc2)cc1,96,-5,84,-10,1.1,8
O=C(NNC(=O)c1cccnc1)Nc1cccc(Cl)c1Cl,97,-3,90,-33,1,-4
O=C(CSc1ccccn1)NC1CCCC1,x,-2,x,-7,1,1
COc1cc(C2SCC(=O)N2c2nnc(C34CC5CC(CC(C5)C3)C4)s2)cc(OC)c1OC (centres undefined),87,1,82,-7,1,1
COc1ccc(/C=N/NC(=O)c2nn(-c3ccc(Cl)cc3)c(=O)c3c(N)scc23)cc1,17,-5,22,-4,1,69*
N#CC1=C(N)OC2=C(CC/C2=C\c2ccccc2Cl)C1c1ccccc1Cl (centres undefined),25,10,14,-10,0.9,73*
Cc1ccc(C(=O)c2cc3c(cc2[N+](=O)[O-])OCCO3)cc1,x,0,x,-4,1,6
CC(C)Oc1cccc(C(=O)C2CCCN(Cc3cccn3-c3ccccn3)C2)c1 (centres undefined),x,-6,x,-7,1.1,98*
OCCC1CN(Cc2nc(-c3ccc(F)cc3)cs2)CCN1CCc1ccccc1 (centres undefined),x,-1,x,-2,1,85*
CN(C)CCn1c(=N)n(CC(O)c2ccc(Cl)c(Cl)c2)c2ccccc21 (centres undefined),x,-5,x,-6,1,100*
CCN1CCN(CCNC(=O)c2ccc(/C=C3/Sc4ccccc4N(Cc4ccccc4C)C3=O)cc2)CC1,x,-1,x,-2,1,100*
Cc1nn(C)cc1C(C(=O)NC1CCCCC1)N(C(=O)Cc1cccs1)c1ccc(F)cc1 (centres undefined),92,2,86,-11,1,70*
NC(=O)C1=C[C@@H](c2ccc(Br)cc2)C[C@@H](OCCCCO)O1,x,-4,x,-8,1,2
Cc1cccc(OCCC(=O)N(C)CC(=O)Nc2cccc3ccccc23)c1,86,-1,79,-19,1,2
CC(C)CCCNc1nc(N2CCOCC2)nc(N2CCOCC2)n1,79,-3,83,6,1,24
COc1ccc(Cl)c(Cn2c(NCC(C)O)nc3c2c(=O)n(C)c(=O)n3C)c1 (centres undefined),89,0,84,-7,1,2
O=C1CCCC2=C1C(c1ccc(Cl)cc1)C1C(=O)c3ccccc3C1=N2 (centres undefined),62,13,50,17,0.9,57*
O=C(N/N=C\c1ccc(Cl)cc1Cl)c1sccc1-n1cccc1,99,-3,86,-6,1,100*
OC(CCCCN1CCCCC1)c1ccccc1 (centres undefined),100,-5,102,-12,1.1,54*
O=S(=O)(NC(=S)NC1CCCCC1)c1ccc(Br)cc1,x,2,x,12,1,-9
CC(=O)Nc1ccc(Oc2sc(C(=O)c3ccccc3)c(N)c2C#N)cc1,25,4,30,-4,1,98*
SMILES,HCT116 bCat-KO,TNAP inh hiacc,PTEN del growth,TNAP inh no acc,TNAP act hiacc,Lmaj promast
COC(=O)[C@@]1(Cc2ccc(F)cc2)[C@H]2c3cc(C(=O)N(C)C)n(CCc4ccccn4)c3C[C@H]2CN1C(=O)c1ccccc1,88,-6,88,-9,1.1,91*
O=C(/C=C(\c1ccc(Cl)cc1)n1cncn1)c1ccc(Cl)cc1,77,-1,72,-5,1,74*
S=C(NCc1ccc(Cl)cc1Cl)Nc1ccccc1,93,0,83,-24,1,20
COc1ccc(-c2nnc(SC(C)C(=O)Nc3nccs3)n2-c2ccccc2)cc1OC (centres undefined),88,-8,90,-5,1.1,54*
Cc1ccccc1OCC(O)CN1CCN(CC(O)COc2ccccc2C)CC1 (centres undefined),x,1,x,-2,1,63*
COc1ccc2cc3cc(C(=O)NCCN4CCN(c5ccccc5F)CC4)oc3nc2c1,34,0,26,4,1,27
COc1ccc(CC2(CO)CCN(Cc3ccc4c(c3)CCO4)CC2)cc1,x,5,x,-3,0.9,79*
N/C(Cc1ccccc1)=N\OC(=O)c1cccc2ccccc12,61,-4,56,-11,1,97*
Cn1ccs/c1=N\C(=O)Nc1ccccc1,x,-4,x,-6,1,-4
Cc1nn(Cc2ccccc2Cl)c(C)c1NC(=O)CSc1n[nH]c(C)c1[N+](=O)[O-],95,2,105,-24,1,-5
CC(NC(=S)NCCc1ccccc1)C(c1cccs1)N1CCN(Cc2ccccc2)CC1 (centres undefined),10,-37,13,-181,1.4,97*
CN1C2CCC1/C(=C\c1ccc(F)cc1)C(=O)/C2=C/c1ccc(F)cc1,31,0,33,-12,1,75*
Cc1ccc(NC(=O)CSc2nnc(-c3ccco3)c(-c3ccco3)n2)cc1,18,2,23,-10,1,96*
COc1ccccc1/C=C(/CC(=O)NCc1ccc2c(c1)OCO2)c1nc2ccccc2s1,88,0,76,-2,1,93*
Cc1c(Cl)cccc1NC(=O)CNCc1ccccc1F,x,-5,x,-7,1,-7
O=C(NN1CCN(Cc2ccccc2)CC1)c1ccc(N2CCOCC2)c([N+](=O)[O-])c1,x,1,x,-3,1,14
O=C(CNC(=O)c1ccccc1Br)N/N=C/c1ccc(O)cc1,x,-3,x,-10,1,3
Cn1c(=O)c(=O)n(C)c2cc(S(=O)(=O)Nc3ccc(OC(F)(F)F)cc3)ccc21,91,-5,95,-2,1.1,99*
O=C1CC(N2CCC(O)(c3ccc(Br)cc3)CC2)C(=O)N1c1ccc(Cl)cc1 (centres undefined),102,0,101,-14,1,-7
CC(C)c1c(Cl)c(O)c(-c2ccccc2)c(=O)n1-c1ccc(F)cc1,92,0,94,-5,1,-6
CCC(C)NC(=O)Nc1ccc(C)cc1C (centres undefined),x,-1,x,-6,1,12
Cc1ccc(Cn2c(SCC(=O)N/N=C/c3ccc(C)o3)nc3ccccc32)cc1,100,-3,102,-8,1,11
Cc1cc(C)nc(NC(=O)c2ccc(C)c([N+](=O)[O-])c2)n1,90,2,96,-4,1,-7
Cc1ccc(Cl)cc1N1CCN(Cc2cc(=O)n3ccsc3n2)CC1,x,-4,x,8,1,4
C=CCN(Cc1nc(-c2ccc(OC)c(OC)c2)oc1C)C1CCS(=O)(=O)C1 (centres undefined),x,-1,x,-7,1,54*
